Activity calls are given as the source filed them. The calls are words filed in the database; no cut-off is given here.
Tests used:
Mus musculus [1] = assay: Antidiabetic activity in high fat diet-fed C57BL/6J mouse assessed as decrease in blood glucose level at 250 mg/kg/day, po for 4 weeks measured after 60 mins by intraperitoneal glucose tolerance test; type: functional, organism-based
In short: (§1)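 High-fat-diet (60 kcal%, 8 weeks) male C57BL/6J mice were randomized by body weight and fed glucose, then dosed orally once daily in cellulose/lactose vehicle. ipGTT was done at 4 weeks: D-glucose 2 g/kg ip, glucometer readings at 0, 15, 30, 60, 90 and 120 min. n = 5–8.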

Mus musculus [2] = assay: Antidiabetic activity in high fat diet-fed C57BL/6J mouse assessed as decrease in blood glucose level at 250 mg/kg/day, po for 4 weeks measured after 120 mins by intraperitoneal glucose tolerance test; type: functional, organism-based; in short: as §1
Mus musculus [3] = assay: Antidiabetic activity in C57BLKS/J-db/db mouse assessed as reduction of fasting blood glucose level at 250 mg/kg/day, po for 5 weeks; type: functional, organism-based
Mus musculus [4] = assay: Antiobese activity in high fat diet-fed C57BL/6J mouse assessed as decrease in plasma triglyceride level at 250 mg/kg/day, po for 6 weeks; type: functional; parameters: scale not given: the % may be the effect or the level left
In short: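 DIO male C57BL/6J mice received daily oral dosing in cellulose/lactose vehicle for 6 weeks and were killed after the final dose. Plasma and liver triglycerides were measured by triglyceride assay kit, and fat depots were weighed.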

Mus musculus [5] = assay: Antidiabetic activity in high fat diet-fed C57BL/6J mouse assessed as decrease in plasma insulin level at 250 mg/kg/day, po for 4 weeks; type: functional; parameters: scale not given: the % may be the effect or the level left
In short: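 DIO male C57BL/6J mice (60 kcal% fat diet for 8 weeks) were gavaged daily in 0.5% microcrystalline cellulose/1.6% lactose vehicle. Plasma insulin was determined by ELISA after 4 weeks of treatment. Mean ± SE, n = 5–8.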

Mus musculus [6] = assay: Antiobese activity in C57BLKS/J-db/db mouse assessed as decrease in plasma triglyceride level at 250 mg/kg/day, po […]; type: functional; parameters: scale not given: the % may be the effect or the level left
In short: (§2)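 db/db mice were gavaged once daily in 0.5% microcrystalline cellulose/1.6% lactose vehicle for 6 weeks and killed after the final dose. Plasma triglycerides were measured with a colorimetric triglyceride assay kit.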

Mus musculus [7] = assay: Antidiabetic activity in C57BLKS/J-db/db mouse assessed as decrease in area under curve at 50 mg/kg/day, po for 4 weeks by insulin tolerance test; type: functional; parameters: scale not given: the % may be the effect or the level left
[8] = Stability in acidic buffer at pH 2 after 6 hrs by HPLC; type: physicochemical; details: acidic buffer, pH 2
In short: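 A 0.5 mg/mL solution in acetonitrile was adjusted to pH 2 with H3PO4 and analyzed over 6 h by HPLC. Conditions: C18 column at 25 °C, 58% acetonitrile in 0.05 mol/L KH2PO4/0.005 mol/L SDS, 1 mL/min, detection at 320 nm.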

[9] = Aqueous solubility of compound in distilled water; type: physicochemical
In short: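 Excess solid was suspended in distilled water and stirred 24 h at 25 ± 0.5 °C. The suspension was filtered, and dissolved concentration was measured by HPLC.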

[10] = Oral bioavailability in 12 hrs fasting Sprague-Dawley rat at 20 mg/kg; type: ADME, organism-based; details: in vivo
Mus musculus [11] = assay: Antidiabetic activity in C57BLKS/J-db/db mouse assessed as alleviation of glucose tolerance at 50 mg/kg/day, po for 3 weeks by intraperitoneal glucose tolerance test; type: functional, organism-based
In short: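 Male and female C57BLKS/J-db/db mice, randomized at 6 weeks of age by body weight and fed glucose, were gavaged once daily in vehicle (0.5% microcrystalline cellulose, 1.6% lactose). For ipGTT, D-glucose was given at 2 g/kg ip, and blood glucose was read by glucometer at 0, 15, 30, 60, 90 and 120 min.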

Mus musculus [12] = assay: Antidiabetic activity in C57BLKS/J-db/db mouse assessed as decrease in fed blood glucose level at 50 mg/kg/day, po for 3 weeks; type: functional; parameters: scale not given: the % may be the effect or the level left
Mus musculus [13] = assay: Antidiabetic activity in C57BLKS/J-db/db mouse assessed as decrease in fed blood glucose level at 50 mg/kg/day, po for 4 weeks; type: functional; parameters: scale not given: the % may be the effect or the level left
Mus musculus [14] = assay: Antidiabetic activity in C57BLKS/J-db/db mouse assessed as reduction of fasting blood glucose level at 50 mg/kg/day, po for 3 weeks; type: functional; parameters: scale not given: the % may be the effect or the level left
Mus musculus [15] = assay: Antiobese activity in C57BLKS/J-db/db mouse assessed as decrease in plasma triglyceride level at 50 mg/kg/day, po […]; type: functional; in short: as §2
Mus musculus [16] = assay: Toxicity in C57BLKS/J-db/db mouse assessed as change in body weight at 50 mg/kg/day, po for 6 weeks; type: organism-based; parameters: route oral; details: in vivo, 1008 h
In short: (§3)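 db/db mice (half male, half female) were dosed by oral gavage daily for 6 weeks in 0.5% microcrystalline cellulose/1.6% lactose vehicle. Body weight and food intake were recorded daily. Mice were killed after the final dose, and liver and fat depots were weighed and expressed relative to body weight.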

Mus musculus [17] = assay: Toxicity in C57BLKS/J-db/db mouse assessed as change in food intake at 50 mg/kg/day, po for 6 weeks; type: organism-based; parameters: route oral; details: in vivo, 1008 h; in short: as §3
Mus musculus [18] = assay: Toxicity in C57BLKS/J-db/db mouse assessed as reduction in liver weight at 50 mg/kg/day, po for 6 weeks; type: organism-based; parameters: route oral; scale not given: the % may be the effect or the level left; details: in vivo, 1008 h; in short: as §3
Mus musculus [19] = assay: Toxicity in C57BLKS/J-db/db mouse assessed as increase in subcutaneous fat at 50 mg/kg/day, po for 6 weeks; type: organism-based; parameters: route oral; details: in vivo, 1008 h; in short: as §3

SMILES | Activity (Mus musculus [1]) | Activity (Mus musculus [2]) | Activity (Mus musculus [3]) | Activity (Mus musculus [4]) [%] | Activity (Mus musculus [5]) [%] | Activity (Mus musculus [6]) [%] | Activity (Mus musculus [7]) [%] | decrease in content after 6 h at 6 h [8] [%] | solubility [9] [µg/mL] | bioavailability [10] [%] | Activity (Mus musculus [11]) | Activity (Mus musculus [12]) [%] | Activity (Mus musculus [13]) [%] | Activity (Mus musculus [14]) [%] | Activity (Mus musculus [15]) | Activity (Mus musculus [16]) | Activity (Mus musculus [17]) | Activity (Mus musculus [18]) [%] | Activity (Mus musculus [19]) [%]
CN(C)C(=N)NC(=N)N [METFORMIN] | Active | Active | Active | 33 | 43 | 23 | 14 |  |  |  |  |  |  |  |  |  |  |  | 
COc1ccc2c(c1OC)CN1CCc3cc4c(cc3C1=C2)OCO4 [DIHYDROBERBERINE] |  |  |  |  |  |  | 12 | 17 | < 1000 | 2.65 | inactive | 25 | 18 | 17 | inactive | Non-toxic | Non-toxic | 11 | 14

Source: ChEMBL document CHEMBL1821702, “8,8-Dimethyldihydroberberine with improved bioavailability and oral efficacy on obese and diabetic mouse models” (Bioorg Med Chem, 2010)
